# From PubChem
# An excerpt weighted towards active compounds, which were near 2.3% of everything screened.
# GPR7 antag = blocks human GPR7 receptor signaling. GPR7-expressing cells, fluorescence antagonist assay. inhibition, % at 4.4 µM. AID 1861. P48145. actives 1.1% (n = 290,000); in the data active = inhibition above about 16%, passing the limit was not always enough;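 also: cells stimulated with the agonist NPW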
# HCV core dimer = HCV core protein dimerization inhibition | TR-FRET GST/Flag-core106 dimerization, 1536-well | inhibition, % at 5 µM | actives 0.33% (n = 300,000);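 active = inhibition above the mean of all tested compounds plus 3 SD, set per screening campaign, cut at about 45% in these data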
#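 Assay system – GST-tagged and Flag-tagged HCV core protein residues 1-106 · Quantity – core106 proteins, GST 13.5 nM and Flag 17 nM · Benchmarks – unlabelled core106 and no-GST-core106 wells · Read-out basis – percent inhibition of core106 dimerization signal · Detection – time-resolved FRET, ex 340 nm, em 617 and 671 nm · Schedule – 4 h at 22.5 °C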
# EBV gp42 block = inhibitors of Epstein-Barr virus glycoprotein 42; inhibition, % (tested at 21.74 µM); Fluorescence polarization binding assay, mP read-out; actives 0.42% (n = 220,000); AID 1085; in the data active = inhibition above about 50%
# Target sequence (Q1HVG2 whole entry, looked up): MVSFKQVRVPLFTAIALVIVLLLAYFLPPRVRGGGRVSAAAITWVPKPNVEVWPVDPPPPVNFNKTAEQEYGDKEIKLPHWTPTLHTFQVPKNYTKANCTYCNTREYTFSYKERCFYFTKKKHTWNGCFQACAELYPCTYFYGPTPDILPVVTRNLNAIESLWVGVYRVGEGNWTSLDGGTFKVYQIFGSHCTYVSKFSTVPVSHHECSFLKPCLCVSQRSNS
# ZTA DNA inh = blocks Epstein-Barr virus ZTA, an EBNA-1 counter-screen; inhibition, % at 11 µM; ZTA-DNA binding, fluorescence polarization; actives 0.15% (n = 320,000); AID 2234; P03206; in the data active = inhibition above about 33%
# Target sequence (P03206 whole entry, looked up): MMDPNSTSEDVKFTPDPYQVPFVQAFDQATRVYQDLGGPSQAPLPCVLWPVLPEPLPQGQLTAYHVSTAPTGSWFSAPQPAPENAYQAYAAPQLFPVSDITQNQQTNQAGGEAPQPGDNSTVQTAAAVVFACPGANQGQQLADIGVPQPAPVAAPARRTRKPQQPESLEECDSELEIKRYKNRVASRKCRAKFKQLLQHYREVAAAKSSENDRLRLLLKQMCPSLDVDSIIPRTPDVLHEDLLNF
# HCV NS3 hel inh = inhibitors of Hepatitis C virus NS3 helicase; NS3 helicase DNA unwinding, Cy5 molecular beacon fluorescence; inhibition, % at 10.9 µM; actives 0.56% (n = 290,000);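 active = inhibition above the mean of all tested compounds plus 3 SD, set per campaign, cut at about 35% in these data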
#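 System: Hepatitis C virus NS3 helicase domain fragment enzyme | Reagent: Annealed dual-labelled DNA beacon duplex, ATP-started | Compound dosing: 10.9 µM single point, 0.8% DMSO | Incubation: 1 h reaction at 25 °C, ATP-initiated | Technique: Cy5 fluorescence | Evaluation: Percent inhibition from t60/t0 fluorescence ratio | Benchmarks: Low DMSO, high thioflavine S at 110 µM | Replication: Singlicate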
# EBNA-1 inh = blocks EBNA-1 binding to DNA | EBNA-1 DNA binding, fluorescence polarization | inhibition, % at 14.8 µM | actives 0.34% (n = 300,000) | AID 1950; in the data active = inhibition above about 28%
# Hits are given with their value; 0 = inactive; - = no result shown.
SMILES,GPR7 antag,HCV core dimer,EBV gp42 block,ZTA DNA inh,HCV NS3 hel inh,EBNA-1 inh
CN(Cc1cccs1)C(=O)COc1ccc(-c2nnco2)cc1,0,0,0,0,0,0
COc1ccccc1OCCNC(=O)Nc1cc(F)c(F)cc1Cl,0,0,0,0,0,0
Clc1ccc(/C=N/NC2=Nc3cccc4cccc2c34)cc1,0,0,0,0,0,0
O=C(N/N=C/c1cc(Cl)cc(Cl)c1O)c1ccncc1,0,0,57,0,0,0
O=Cc1ccc2noc(-c3ccc(F)cc3)c2c1,0,0,151,0,0,0
CCCSCC(=O)Nc1ncc2c(n1)-c1ccccc1CC2,0,0,59.9,0,0,0
COc1ccc(NS(=O)(=O)c2cccc(NC(=O)c3ccc(Cl)nc3)c2)cc1,49,0,0,0,0,0
O=C(CSc1ccc(-c2ccco2)nn1)c1ccccc1,0,47.9,0,0,0,0
Nc1cc(Cl)ccc1N1CCCCCC1,0,0,0,0,0,0
CCOC(=O)c1ccc(N2C(=O)c3n[nH]c(C)c3C2c2cccnc2)cc1 (centres undefined),0,0,0,0,0,0
Cc1ccc(NC(=O)CN(C)C(=O)c2cc(-c3ccco3)nc3ccccc23)cc1,-,65,-,0,-,0
CCN(c1ccc(NC(=O)COC(=O)c2ccc(S(=O)(=O)N3CCCC3)cc2)cc1)C(C)C,0,0,0,0,0,0
COc1ccc(/C(O)=C/c2nc3ccccc3n(-c3ccccc3)c2=O)cc1,0,0,58.6,0,0,0
CCOC(=O)C1=C(c2ccccc2)NC(=O)NC1c1ccc(O)c(OCC)c1 (centres undefined),0,0,0,0,0,0
COc1ccc2c(c1)c1nc3ccccc3nc1n2Cc1ccc(OC)c(OC)c1,0,0,59.2,0,0,0
O=C(CNC(=O)c1ccco1)NCC(=O)OCc1c(F)cccc1Cl,0,0,-,0,0,0
O=C(Nc1ccc2c(c1)OCO2)c1cnn2cccnc12,17.2,0,0,0,0,0
O=C(Nc1nccs1)c1cc2c(s1)-c1ccccc1OC2,17,0,0,0,0,0
COC(=O)c1sc(NC(=S)NC(=O)c2cccc(Br)c2)nc1C,0,0,-,0,0,0
CN(C(=O)COc1cc(=O)n(C)c2ccccc12)c1ccc(Cl)cc1,0,0,0,0,0,0
O=C(CSc1n[nH]c(=O)[nH]c1=O)Nc1ccc2c(c1)C(=O)c1ccccc1C2=O,0,0,64,0,0,0
O=C(CN(C(=O)CNS(=O)(=O)c1ccc(F)cc1)C1CCCC1)NCc1ccco1,0,0,-,0,0,0
Cc1ccsc1/C=C/C1=Cc2c(sc(NC(=O)CSc3n[nH]c(N)n3)c2C#N)C(C)(C)C1,0,76.6,0,0,0,0
O=C(OCC(=O)c1ccc(Cl)s1)c1ccccn1,0,0,0,0,0,0
Cn1nnnc1SCC(=O)Nc1ccccc1-c1ccccc1,16,0,0,0,0,0
SMILES,GPR7 antag,HCV core dimer,EBV gp42 block,ZTA DNA inh,HCV NS3 hel inh,EBNA-1 inh
CC(C(=O)O)n1c(-c2ccn[nH]2)n[nH]c1=S (centres undefined),0,0,0,0,0,0
CCCCCc1nnc(NC(=O)OCCC)s1,0,0,0,0,0,0
N#C/C(=C/c1cn(-c2ccccc2)nc1-c1cccc(S(=O)(=O)N2CCCC2)c1)C(=O)NCc1ccco1,0,71,0,0,0,0
CCCCCOC(=O)Nc1nnc(CCCCC)s1,19,0,0,0,0,0
CCN1C(=O)c2cccc3c(N)ccc(c23)C1=O,0,0,-,0,0,0
COC(=O)c1ccc2c(c1)SC1=C(CCCC1=O)N2,0,0,146,0,0,0
COc1ccc(C2CC(c3ccccc3)=NN2c2ccc(C(N)=O)cc2)cc1 (centres undefined),0,0,-,0,0,0
COc1cccc(OC)c1OCCCOc1ccc([N+](=O)[O-])cc1Cl,17,0,0,0,0,0
COc1ccc(CN(CCc2ccccc2)Cc2ccccc2)cc1OC,0,0,-,0,0,0
CC1CCC2(CC1)NC(=O)N(CC(=O)NC(=O)Nc1ccc3c(c1)OCCO3)C2=O (centres undefined),19.6,0,0,0,0,0
COC(=O)C1=C(C)N=C2SCCC(=O)N2C1c1ccc(OC(=O)c2ccco2)cc1 (centres undefined),0,-,0,-,0,-
CCOC(=O)C1=NN(c2ccc(Cl)cc2)C(=O)C1,0,0,0,0,0,0
Cc1cc(SCC(=O)NC(=O)NCc2ccco2)nc2c(C)cccc12,0,48.3,0,0,0,0
COc1ccc(NS(=O)(=O)c2cccc(C(=O)NNC(=O)c3cccn3C)c2)cc1,0,71,-,0,0,0
COc1ccc(C2=CC(c3ccco3)n3ncnc3N2)cc1 (centres undefined),0,-,88,-,0,-
CN(C)C(CNc1ncccn1)c1ccccc1 (centres undefined),0,0,-,0,0,0
COC(=O)c1c(=O)n(O)c2ccc(OC)cc2[n+]1[O-],0,0,98,0,0,0
N=C1/C(=C/c2ccc(-c3cccc(C(=O)O)c3)o2)C(=O)N=C2SC=C(c3ccccc3)N12,0,0,67,35,0,60
CC1(C)Cc2c(C#N)c(NCc3ccco3)nc(-c3ccco3)c2CO1,0,52,0,0,0,0
Cc1c(/C=N/O)c2ccccn2c1C=O,0,0,0,0,0,0
O=C(NC1CCCCNC1=O)c1ccco1 (centres undefined),0,0,-,0,0,0
CCCCCc1nnc(NC(=O)Cc2cccs2)s1,0,71,0,0,0,0
Cc1cc(C)c2c(N)c(C(=O)c3cccc(Cl)c3)sc2n1,0,0,0,0,0,0
Cc1ccc2nc(/C(C#N)=C\c3ccc(Oc4ccc([N+](=O)[O-])cn4)cc3)[nH]c2c1,0,0,0,0,0,0
